Measurements pooled from the literature.
BTK: Tyrosine-protein kinase BTK (BTK, Homo sapiens, UniProt Q06187)

| target | test | test system | setting | endpoint | value | Compound |
| --- | --- | --- | --- | --- | --- | --- |
| Cyclin-dependent kinase 11A (CDK11A, Homo sapiens, UniProt Q9UQ88) | cell-free assay |  | 20 µM | remaining signal | 0.3% | Nc1ncnc2occ(-c3ccc(NC(=O)Nc4cc(C(F)(F)F)ccc4F)cc3)c12 |
| BTK | enzyme activity, inhibitor |  |  | KI (inactivation) | 1.8 nM | C=CC(=O)N1CCC[C@@H]1Cn1nc(-c2ccc(Oc3ccccc3)cc2F)c2c(N)ncnc21 |
| Mitogen-activated protein kinase kinase kinase 19 (MAP3K19, Homo sapiens, UniProt Q56UN5) | enzyme activity, inhibitor |  | 23.5 nM | remaining activity | 54% | Cc1ccc(C(=O)Nc2ccc(CN3CCN(C)CC3)c(C(F)(F)F)c2)cc1C#Cc1cnc2cccnn12 |
| BTK | enzyme activity, inhibitor |  |  | kinact/KI | 400000 M⁻¹ s⁻¹ | CC(C)(C=C(C#N)C(=O)N1CCC[C@H]1Cn1nc(-c2ccc(Oc3ccccc3)cc2F)c2c(N)ncnc21)N1CCOCC1 |
| Neuropeptides B/W receptor type 1 (NPBWR1, Homo sapiens, UniProt P48145) | cAMP, agonist, TR-FRET |  |  | Emax | 94% | CC(C)C[C@H](NC(=O)[C@H](CC(C)C)NC(=O)CNC(=O)[C@H](C)NC(=O)[C@H](C)NC(=O)[C@H](CCCNC(=N)N)NC(=O)CNC(=O)CCCCNC(=O)CCCCNC(=O)CCCCNC(=O)[C@H](CCCCN)NC(=O)[C@H](Cc1ccc(O)cc1)NC(=O)CCc1c[nH]c2ccccc12)C(N)=O |
| Serine/threonine-protein kinase tousled-like 1 (TLK1, Homo sapiens, UniProt Q9UKI8) | enzyme activity, inhibitor, radiometric |  | 1 µM | remaining activity | 95% | COc1cc(Nc2cnc(C#N)c(O[C@H](C)CN(C)C)n2)ncc1-c1cnn(C)c1 |
| BTK | binding, SPR |  |  | koff | 7.9e-05 s⁻¹ | COc1ccc(F)cc1C(=O)NCc1ccc(-c2nn([C@@H](C)C(F)(F)F)c(N)c2C(N)=O)cc1 |
| Neurotensin receptor type 1 (NTSR1, Homo sapiens, UniProt P30989) | calcium signal, agonist | CHO |  | Emax | 63% | COc1cccc(OC)c1-c1cc(C(=O)N[C@@H](CC(C)C)C(=O)O)nn1-c1ccnc2cc(Cl)ccc12 |
